Measurements: ChEMBL document CHEMBL2062483, “Design of Bcl-2 and Bcl-xL inhibitors with subnanomolar binding affinities based upon a new scaffold” (J Med Chem, 2012)
Calls of active or inactive are those of the source. The rule behind the calls is not given here.

Legend:
NCI-H1417 = test: Growth inhibition of human NCI-H1417 cells after 4 days by WST8 assay; format: functional, cell-based; details: NCI-H1417, 96 h
[1] = Growth inhibition of human NCI-H146 cells after 4 days by WST8 assay; format: functional, cell-based; details: NCI-H146, 96 h
[2] = molecular target: Induced myeloid leukemia cell differentiation protein Mcl-1 (Homo sapiens, UniProt Q07820); test: Binding affinity to N-terminus 8X His-tagged human Mcl1 expressed in Escherichia coli BL21 (DE3) cells after 2 hrs by fluorescence polarization assay
Outline: (§1)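 Competitive FP binding: serially diluted inhibitor in DMSO added to preincubated protein/fluorescent probe complex, 2 h at room temperature with gentle shaking. Final protein/probe: Bcl-2 1.5 nM/1 nM; Bcl-xL 10 nM/2 nM; Mcl-1 20 nM/2 nM. IC50 from nonlinear regression; Ki calculated from IC50, probe Kd and protein/probe concentrations.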

Bcl-2-like protein 1 = Bcl-2-like protein 1 (Homo sapiens, UniProt Q07817); test: Binding affinity to N-terminus 8X His-tagged human Bcl-xL expressed in Escherichia coli BL21 (DE3) cells after 2 hrs by fluorescence polarization assay; outline: as §1
[3] = molecular target: Apoptosis regulator Bcl-2 (Homo sapiens, UniProt P10415); test: Binding affinity to N-terminus 6X His-tagged human Bcl2 expressed in Escherichia coli BL21 (DE3) cells after 2 hrs by fluorescence polarization assay; outline: as §1
[4] = Cytotoxicity against human NCI-H146 cells assessed as cell death at 300 nM after 24 hrs by trypan blue assay; format: functional
Outline: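 H146 human small cell lung cancer line, grown in RPMI-1640 with 10% FBS, exposed to compound for 24 h. Cells then harvested and stained with trypan blue. Blue-stained or morphologically unhealthy cells counted as dead, with at least 100 cells scored per sample.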

NCI-H146 [5] = test: Induction of apoptosis in human NCI-H146 cells assessed as PARP cleavage at 100 nM after 24 hrs by Western blot analysis; format: functional, cell-based
Outline: (§2)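 H146 cells treated 24 h, lysed on ice 20 min in RIPA buffer (1% NP40, 0.5% Na-deoxycholate, 0.1% SDS in PBS) with 1 μmol/L PMSF and protease inhibitors. Lysates cleared, protein quantified, run on 4–20% SDS-PAGE, blotted to PVDF, blocked in 5% milk. Rabbit anti-PARP and anti-caspase-3, GAPDH loading control; HRP secondary with chemiluminescent detection.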

NCI-H146 [6] = test: Cytotoxicity against human NCI-H146 cells assessed as cell death after 24 hrs by trypan blue assay; format: functional, cell-based
Outline: (§3)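 H146 cells exposed to compound for 24 h, then harvested and stained with trypan blue. Cells staining blue or looking morphologically unhealthy were scored dead; at least 100 cells counted per sample.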

NCI-H146 [7] = test: Induction of apoptosis in human NCI-H146 cells assessed as caspase 3 cleavage at 100 nM after 24 hrs by Western blot analysis; format: functional, cell-based; outline: as §2
NCI-H146 [8] = test: Cytotoxicity against human NCI-H146 cells assessed as cell death at 30 to 100 nM after 24 hrs by trypan blue assay; format: functional, cell-based; outline: as §3

Chain of Induced myeloid leukemia cell differentiation protein Mcl-1 (Q07820 whole entry): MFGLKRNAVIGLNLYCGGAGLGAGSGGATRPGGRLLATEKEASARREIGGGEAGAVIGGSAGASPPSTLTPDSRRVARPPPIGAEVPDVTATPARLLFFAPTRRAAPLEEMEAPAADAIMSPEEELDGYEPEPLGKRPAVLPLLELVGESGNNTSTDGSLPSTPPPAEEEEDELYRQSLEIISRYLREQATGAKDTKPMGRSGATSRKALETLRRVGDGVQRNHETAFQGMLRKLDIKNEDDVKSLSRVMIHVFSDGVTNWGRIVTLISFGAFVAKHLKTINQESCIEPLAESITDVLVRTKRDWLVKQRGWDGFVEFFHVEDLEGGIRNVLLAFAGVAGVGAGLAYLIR
Chain of Apoptosis regulator Bcl-2 (P10415 whole entry): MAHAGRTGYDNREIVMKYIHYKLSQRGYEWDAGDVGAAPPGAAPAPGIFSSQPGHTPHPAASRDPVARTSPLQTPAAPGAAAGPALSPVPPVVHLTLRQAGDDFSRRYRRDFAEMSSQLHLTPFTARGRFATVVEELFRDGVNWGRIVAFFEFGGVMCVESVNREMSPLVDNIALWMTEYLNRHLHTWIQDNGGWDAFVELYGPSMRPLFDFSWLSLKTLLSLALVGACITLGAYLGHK
Chain of Bcl-2-like protein 1 (Q07817 whole entry): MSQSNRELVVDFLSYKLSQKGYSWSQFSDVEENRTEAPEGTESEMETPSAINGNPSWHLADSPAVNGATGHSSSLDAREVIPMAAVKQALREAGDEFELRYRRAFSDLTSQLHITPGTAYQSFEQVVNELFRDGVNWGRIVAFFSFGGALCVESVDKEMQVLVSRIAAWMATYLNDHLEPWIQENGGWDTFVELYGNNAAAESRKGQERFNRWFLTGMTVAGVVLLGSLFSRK

IC50 (NCI-H1417) [nM] | IC50 [2] [nM] | IC50 (Bcl-2-like protein 1) [nM] | Ki (Bcl-2-like protein 1) [nM] | IC50 [3] [nM] | Ki [3] [nM] | SMILES | IC50 [1] [nM] | Activity [4] [%] | Activity (NCI-H146 [5]) | Activity (NCI-H146 [6]) | Activity (NCI-H146 [7]) | Activity (NCI-H146 [8])
> 10000 | > 100000 | – | – | – | – | CN(C)CC[C@H](CSc1ccccc1)Nc1ccc(S(=O)(=O)Nc2ccc(N3CCNCC3)cc2)cc1[N+](=O)[O-] | > 10000 | – | – | – | – | –
3300 | > 10000 | 7.6 | < 1 | 33.9 | 8.5 | CN(C)CC[C@H](CSc1ccccc1)Nc1ccc(S(=O)(=O)Nc2ccc(N3CCN(c4ccc(-c5c(-c6ccc(Cl)cc6)cn(CC[C@H](O)CO)c5C(=O)NCCCN5CCN(C)CC5)cc4)CC3)cc2)cc1[N+](=O)[O-] | 2500 | – | – | – | – | –
1800 | > 10000 | 6.2 | < 1 | 1.3 | < 0.6 | CN(C)CC[C@H](CSc1ccccc1)Nc1ccc(S(=O)(=O)Nc2ccc(N3CCN(c4cccc(-c5c(-c6ccc(Cl)cc6)cn(CC[C@H](O)CO)c5C(=O)NCCCN5CCN(C)CC5)c4)CC3)cc2)cc1[N+](=O)[O-] | 2000 | – | – | – | – | –
> 10000 | > 10000 | 44.1 | 11.3 | 60.6 | 15.4 | CN(C)CC[C@H](CSc1ccccc1)Nc1ccc(S(=O)(=O)Nc2ccc(NCCNc3cccc(-c4c(-c5ccc(Cl)cc5)cn(CC[C@H](O)CO)c4C(=O)NCCCN4CCN(C)CC4)c3)cc2)cc1[N+](=O)[O-] | > 10000 | – | – | – | – | –
130 | – | – | – | – | – | CN(C)CC[C@H](CSc1ccccc1)Nc1ccc(S(=O)(=O)NC(=O)c2ccc(N3CCN(Cc4ccccc4-c4ccc(Cl)cc4)CC3)cc2)cc1[N+](=O)[O-] [ABT 737] | 97 | – | – | – | – | –
> 10000 | > 100000 | 453000 | – | 213000 | 78000 | CN1CCN(CCCNC(=O)c2c(-c3ccccc3)c(-c3ccc(Cl)cc3)cn2CC[C@H](O)CO)CC1 | > 10000 | – | – | – | – | –
> 10000 | > 2000 | 34.4 | 8.3 | 82.6 | 21.1 | CN(C)CC[C@H](CSc1ccccc1)Nc1ccc(S(=O)(=O)Nc2ccc(N3CCN(c4cccc(-c5cn(C)cc5-c5ccc(Cl)cc5)c4)CC3)cc2)cc1[N+](=O)[O-] | > 10000 | – | – | – | – | –
650 | > 2000 | 6.3 | < 1 | 5.3 | 1.2 | CNC(=O)c1c(-c2cccc(N3CCN(c4ccc(NS(=O)(=O)c5ccc(N[C@H](CCN(C)C)CSc6ccccc6)c([N+](=O)[O-])c5)cc4)CC3)c2)c(-c2ccc(Cl)cc2)cn1C | 400 | – | – | – | – | –
7300 | > 2000 | 12.6 | 1.7 | 45.8 | 11.6 | CCOC(=O)c1c(-c2cccc(N3CCN(c4ccc(NS(=O)(=O)c5ccc(N[C@H](CCN(C)C)CSc6ccccc6)c([N+](=O)[O-])c5)cc4)CC3)c2)c(-c2ccc(Cl)cc2)cn1C | 4900 | – | – | – | – | –
> 10000 | > 10000 | 5.7 | < 1 | 1.9 | – | CN(C)CC[C@H](CSc1ccccc1)Nc1ccc(S(=O)(=O)NC(=O)c2ccc(C#Cc3cccc(-c4c(-c5ccc(Cl)cc5)cn(CC[C@H](O)CO)c4C(=O)NCCCN4CCN(C)CC4)c3)cc2)cc1[N+](=O)[O-] | > 10000 | – | – | – | – | –
650 | > 10000 | 4.9 | < 1 | 0.6 | < 0.6 | CN(C)CC[C@H](CSc1ccccc1)Nc1ccc(S(=O)(=O)Nc2ccc(N3CCN(c4cccc(-c5c(-c6ccc(Cl)cc6)cn(C)c5C(=O)NCCCN5CCN(C)CC5)c4)CC3)cc2)cc1[N+](=O)[O-] | 430 | – | – | – | – | –
> 10000 | > 10000 | 4.8 | < 1 | 1.4 | < 0.6 | CN(C)CC[C@H](CSc1ccccc1)Nc1ccc(S(=O)(=O)Nc2ccc(-c3cn(-c4cccc(-c5c(-c6ccc(Cl)cc6)cn(CC[C@H](O)CO)c5C(=O)NCCCN5CCN(C)CC5)c4)nn3)cc2)cc1[N+](=O)[O-] | > 10000 | – | – | – | – | –
> 10000 | > 10000 | 88.3 | 24.7 | 85.3 | 21.8 | CN(C)CC[C@H](CSc1ccccc1)Nc1ccc(S(=O)(=O)Nc2ccc(N3CCN(Cc4ccccc4-c4ccc(Cl)cc4)CC3)cc2)cc1[N+](=O)[O-] | > 10000 | – | – | – | – | –
> 10000 | > 100000 | 238000 | 75000 | > 100000 | – | CN(C)CC[C@H](CSc1ccccc1)Nc1ccc(S(N)(=O)=O)cc1[N+](=O)[O-] | > 10000 | – | – | – | – | –
> 10000 | > 10000 | 12.6 | 1.7 | 6.6 | 1.5 | CN(C)CC[C@H](CSc1ccccc1)Nc1ccc(S(=O)(=O)Nc2ccc(C#Cc3cccc(-c4c(-c5ccc(Cl)cc5)cn(CC[C@H](O)CO)c4C(=O)NCCCN4CCN(C)CC4)c3)cc2)cc1[N+](=O)[O-] | > 10000 | – | – | – | – | –
> 10000 | > 10000 | 6.1 | < 1 | 8.7 | 2 | CN(C)CC[C@H](CSc1ccccc1)Nc1ccc(S(=O)(=O)NC(=O)c2ccc(N3CCN(c4cccc(-c5c(-c6ccc(Cl)cc6)cn(CC[C@H](O)CO)c5C(=O)NCCCN5CCN(C)CC5)c4)CC3)cc2)cc1[N+](=O)[O-] | > 10000 | – | – | – | – | –
552 | > 2000 | 3.6 | < 1 | 1.7 | < 0.6 | CN(C)CC[C@H](CSc1ccccc1)Nc1ccc(S(=O)(=O)Nc2ccc(N3CCN(c4cccc(-c5c(-c6ccc(Cl)cc6)cn(C)c5C(=O)O)c4)CC3)cc2)cc1[N+](=O)[O-] | 340 | – | Active | Dose-dependent effect | Active | –
> 10000 | > 100000 | 547000 | 166000 | > 100000 | – | CN(C)CC[C@H](CSc1ccccc1)Nc1ccc(S(=O)(=O)Nc2ccccc2)cc1[N+](=O)[O-] | > 10000 | – | – | – | – | –

SMILES | IC50 (NCI-H1417) [nM] | IC50 [2] [nM] | IC50 (Bcl-2-like protein 1) [nM] | Ki (Bcl-2-like protein 1) [nM] | IC50 [3] [nM] | Ki [3] [nM] | IC50 [1] [nM] | Activity [4] [%] | Activity (NCI-H146 [5]) | Activity (NCI-H146 [6]) | Activity (NCI-H146 [7]) | Activity (NCI-H146 [8])
CCc1c(-c2ccc(Cl)cc2)c(-c2cccc(N3CCN(c4ccc(NS(=O)(=O)c5ccc(N[C@H](CCN(C)C)CSc6ccccc6)c([N+](=O)[O-])c5)cc4)CC3)c2)c(C(=O)O)n1C | – | > 2000 | 7.5 | < 1 | – | – | – | >70 | Active | Dose-dependent effect | Active | Active
